Calls of active or inactive are those of the source. No cut-off for these calls is given here.
Experiments:
[1] = system: SH-SY5Y; experiment: Neuroprotective activity in human SH-SY5Y cells assessed as inhibition Abeta25-35-induced reduction of cell viability at 1 uM compound pretreated for 2 hrs before induction cell viability measured after 24 hrs (reference value: 69.77%); format: functional
[2] = system: SH-SY5Y; experiment: Neuroprotective activity in human SH-SY5Y cells assessed as inhibition Abeta25-35-induced reduction of cell viability at 10 uM after 24 hrs by SRB assay; format: functional
[3] = system: SH-SY5Y; experiment: Neuroprotective activity in human SH-SY5Y cells assessed as inhibition Abeta25-35-induced reduction of cell viability at 10 uM compound pretreated for 2 hrs before induction cell viability measured after 24 hrs (reference value: 69.77%); format: functional
[4] = system: A549; experiment: Cytotoxicity against human A549 cells by MTT assay; format: functional
Summary of the method: (§1)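 Cells were exposed to compound at 10 μM, and cytotoxicity was expressed as percent inhibition of growth.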

[5] = Cytotoxicity against human HL60 cells by MTT assay; format: functional, HL-60; summary of the method: as §1
[6] = system: SH-SY5Y; experiment: Neuroprotective activity in human SH-SY5Y cells assessed as inhibition H2O2-induced damage measured as cell viability at 1 uM measured after 24 hrs; format: functional, cell-based
Summary of the method: (§2)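 Human SH-SY5Y cells were subjected to H2O2-induced damage, with compounds at 1 or 10 μM and L-NAC at 100 μM as the positive control. Cell viability was compared with control and with H2O2-only wells. Data are mean ± SD, n = 3-6.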

[7] = system: SH-SY5Y; experiment: Neuroprotective activity in human SH-SY5Y cells assessed as inhibition H2O2-induced damage measured as cell viability at 10 uM measured after 24 hrs; format: functional; summary of the method: as §2
[8] = system: SH-SY5Y; experiment: Neuroprotective activity in human SH-SY5Y cells assessed as inhibition H2O2-induced damage measured as cell viability at 100 uM measured after 24 hrs; format: functional; summary of the method: as §2
[9] = system: SH-SY5Y; experiment: Neuroprotective activity in human SH-SY5Y cells assessed as inhibition OGD-induced injuries measured as cell viability at 10 uM measured after 24 hrs; format: functional
Summary of the method: (§3)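 Oxygen-glucose deprivation (OGD) injury was applied to human SH-SY5Y cells, with compounds at 1 μM or higher. Cell viability, or its increase, was compared with control and with OGD-only wells. Data are mean ± SD, n = 3-6.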

[10] = system: SH-SY5Y; experiment: Neuroprotective activity in human SH-SY5Y cells assessed as inhibition OGD-induced injuries measured as cell viability at 1 uM measured after 24 hrs; format: functional; summary of the method: as §3
[11] = system: SH-SY5Y; experiment: Neuroprotective activity in human SH-SY5Y cells assessed as inhibition OGD-induced injuries measured as increase in cell viability at 1 uM measured after 24 hrs; format: functional; summary of the method: as §3

Compound	Activity [1]	Activity [3]	further results
CCCc1ccc(-c2ccc(-c3noc(Cc4c[nH]c5ccccc45)n3)o2)cc1	89.7%	114.2%	Activity [2]: 96%
Nc1ncc(-c2ccc(-c3noc(Cc4c[nH]c5ccccc45)n3)o2)cn1	inactive	inactive	inhibition (INH) [4]: 2%; inhibition (INH) [5]: 26%
Cc1ccc(-c2ccc(-c3noc(Cc4c[nH]c5ccccc45)n3)o2)cc1	inactive	80.3%	–
COc1ccc(-c2ccc(-c3noc(Cc4c[nH]c5ccccc45)n3)o2)cc1	inactive	91.5%	Activity [6]: inactive; Activity [7]: 98%
Oc1ccc(-c2ccc(-c3noc(Cc4c[nH]c5ccccc45)n3)o2)cc1	inactive	inactive	–
CC(C)c1ccc(-c2ccc(-c3noc(Cc4c[nH]c5ccccc45)n3)o2)cc1	inactive	93.3%	–
CC(=O)N[C@@H](CS)C(=O)O [ACETYLCYSTEINE]	–	–	Activity [8]: 89.2%
N#Cc1ccc(-c2ccc(-c3noc(Cc4c[nH]c5ccccc45)n3)o2)cc1	inactive	93.3%	–
Nc1ccc(-c2cccc(-c3noc(Cc4c[nH]c5ccccc45)n3)c2)cc1	inactive	106%	Activity [9]: inactive
OCc1ccc(-c2ccc(-c3noc(Cc4c[nH]c5ccccc45)n3)o2)cc1	inactive	92.1%	–
Cc1cccc(-c2ccc(-c3noc(Cc4c[nH]c5ccccc45)n3)o2)c1	inactive	inactive	–
CN1CCN(c2ccc(-c3ccc(-c4noc(Cc5c[nH]c6ccccc56)n4)o3)cc2)CC1	inactive	inactive	–
Fc1ccc(-c2ccc(-c3noc(Cc4c[nH]c5ccccc45)n3)o2)cc1	inactive	84.8%	–
Nc1ccc(-c2ccc(-c3noc(Cc4c[nH]c5ccccc45)n3)s2)cc1	inactive	inactive	–
c1ccc(-c2ccc(-c3noc(Cc4c[nH]c5ccccc45)n3)o2)cc1	inactive	inactive	–
CN(C)c1ccc(-c2ccc(-c3noc(Cc4c[nH]c5ccccc45)n3)o2)cc1	inactive	inactive	Activity [6]: inactive; Activity [7]: 98%
O=C(O[C@@H]1Cc2c(O)cc(O)cc2O[C@@H]1c1cc(O)c(O)c(O)c1)c1cc(O)c(O)c(O)c1 [EPIGALOCATECHIN GALLATE]	–	96.2%	–
CCc1ccc(-c2ccc(-c3noc(Cc4c[nH]c5ccccc45)n3)o2)cc1	inactive	100%	–
CCCOc1ccc(-c2ccc(-c3noc(Cc4c[nH]c5ccccc45)n3)o2)cc1	90%	115.5%	Activity [10]: 80.4%; Activity [6]: inactive; Activity [9]: 84.1%; Activity [2]: 94%; Activity [7]: 98%
c1ccc2c(Cc3nc(-c4ccc(-c5ccc(N6CCOCC6)cc5)o4)no3)c[nH]c2c1	inactive	inactive	–
Nc1ccc(-c2ccc(-c3noc(Cc4c[nH]c5ccccc45)n3)o2)cc1	inactive	92.4%	inhibition (INH) [4]: 2%; Activity [11]: 18.96%; inhibition (INH) [5]: 26%
Brc1ccc(-c2ccc(-c3noc(Cc4c[nH]c5ccccc45)n3)o2)cc1	inactive	83.5%	–
Cc1ccccc1-c1ccc(-c2noc(Cc3c[nH]c4ccccc34)n2)o1	inactive	inactive	–
Clc1ccc(-c2ccc(-c3noc(Cc4c[nH]c5ccccc45)n3)o2)cc1	inactive	83.9%	–
CCOc1ccc(-c2ccc(-c3noc(Cc4c[nH]c5ccccc45)n3)o2)cc1	inactive	89.1%	Activity [10]: 80.6%; Activity [6]: inactive; Activity [9]: 76.2%; Activity [7]: 98%
CC(C)(C)c1ccc(-c2ccc(-c3noc(Cc4c[nH]c5ccccc45)n3)o2)cc1	inactive	92.1%	–
